Data from ChEMBL document CHEMBL1129431, “Derivatives of (R)- and (S)-5-fluoro-8-hydroxy-2-(dipropylamino)tetralin: synthesis and interactions with 5-HT1A receptors” (J Med Chem, 1996).
Several values for one entry are separate records, joined by “and”; a condition that tells them apart may be missing. Identical values can stand only once.

What was measured:
[1] = biological target: T1, 5-hydroxytryptamine receptor 1A (Rattus norvegicus) (UniProt P19327); test: Effect against 5-hydroxytryptamine 1A receptor mediated inhibition of VIP-stimulated cAMP production at 0.1 uM dose; assay type: functional; conditions: values are per cent of control
T1 sequence (whole entry): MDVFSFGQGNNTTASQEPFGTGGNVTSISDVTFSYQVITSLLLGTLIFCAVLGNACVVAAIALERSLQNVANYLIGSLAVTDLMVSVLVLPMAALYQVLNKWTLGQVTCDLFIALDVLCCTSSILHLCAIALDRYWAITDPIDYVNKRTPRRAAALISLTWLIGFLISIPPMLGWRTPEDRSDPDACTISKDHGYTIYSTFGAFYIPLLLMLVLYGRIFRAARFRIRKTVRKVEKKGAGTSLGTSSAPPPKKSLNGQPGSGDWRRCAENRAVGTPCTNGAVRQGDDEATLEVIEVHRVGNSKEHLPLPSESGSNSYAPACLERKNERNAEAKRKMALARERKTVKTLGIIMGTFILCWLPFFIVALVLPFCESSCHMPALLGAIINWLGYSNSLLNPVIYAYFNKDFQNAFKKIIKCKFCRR
Outline: (§1)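 GH4ZD10 cells expressing rat 5-HT1A receptors were detached with EBSS plus 1 mM EDTA and resuspended to ~1×10^7 cells/mL in Ham's F10 with 0.01% ascorbic acid and 0.1 mM IBMX. After 1 h preincubation at 37 °C they were diluted to 0.8-1.5×10^6 cells/mL, then incubated 20 min at 37 °C with VIP (39 nM final) plus compound, alone or with 5-HT, in duplicate. The reaction was stopped by boiling. cAMP was measured in triplicate by protein-binding assay and expressed as % of the VIP-stimulated response.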

[2] = biological target: T1, 5-hydroxytryptamine receptor 1A (Rattus norvegicus); test: Effect on 5-hydroxytryptamine 1A receptor mediated inhibition of VIP-stimulated cAMP production at dose of 0.1 uM + 1 uM 5-HT.; assay type: functional; conditions: values are per cent of control; outline: as §1
[3] = biological target: T1, 5-hydroxytryptamine receptor 1A (Rattus norvegicus); test: Effect on 5-hydroxytryptamine 1A receptor mediated inhibition of VIP-stimulated cAMP production at dose of 10 uM; assay type: functional; conditions: values are per cent of control; outline: as §1
[4] = biological target: T1, 5-hydroxytryptamine receptor 1A (Rattus norvegicus); test: Effect on 5-hydroxytryptamine 1A receptor mediated inhibition of VIP-stimulated cAMP production at dose of 1 uM; assay type: functional; conditions: values are per cent of control; outline: as §1
[5] = biological target: T2, 5-hydroxytryptamine receptor 1A (Rattus norvegicus, UniProt P19327); test: Binding affinity against rat hippocampal 5-hydroxytryptamine 1A (5-HT1A) receptor determined using [3H]8-OH-DPAT as radioligand; assay type: tissue-based, Hippocampus
T2 sequence (P19327 whole entry): T1 sequence (whole entry)

[6] = biological target: T1, 5-hydroxytryptamine receptor 1A (Rattus norvegicus); test: Effect on 5-hydroxytryptamine 1A receptor mediated inhibition of VIP-stimulated cAMP production at dose of 1 uM+ 50 uM 5-HT.; assay type: functional; conditions: values are per cent of control
Outline: (§2)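 GH4ZD10 cells expressing rat 5-HT1A receptors, detached with EDTA-supplemented Ca/Mg-free EBSS and resuspended in Ham's F10 with 0.01% ascorbic acid and 0.1 mM IBMX. Preincubated 1 h at 37 °C, then 0.8-1.5×10^6 cells/mL incubated 20 min at 37 °C with VIP (39 nM final) plus compounds. Duplicate samples stopped by boiling. cAMP measured in triplicate by protein-binding assay. Results are given as % of the VIP-stimulated response.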

[7] = biological target: T1, 5-hydroxytryptamine receptor 1A (Rattus norvegicus); test: Effect on 5-hydroxytryptamine 1A receptor mediated inhibition of VIP-stimulated cAMP production at dose of 30 uM; assay type: functional; conditions: values are per cent of control; outline: as §1
[8] = biological target: T1, 5-hydroxytryptamine receptor 1A (Rattus norvegicus); conditions: 0.1 uM
[9] = biological target: T1, 5-hydroxytryptamine receptor 1A (Rattus norvegicus); conditions: 1 uM
[10] = biological target: T1, 5-hydroxytryptamine receptor 1A (Rattus norvegicus); test: Effect on 5-hydroxytryptamine 1A receptor mediated inhibition of VIP-stimulated cAMP production at dose of 50 uM; assay type: functional; conditions: values are per cent of control; outline: as §2
[11] = biological target: T1, 5-hydroxytryptamine receptor 1A (Rattus norvegicus); test: Effect on 5-hydroxytryptamine 1A receptor mediated inhibition of VIP-stimulated cAMP production at dose of 0.05 uM; assay type: functional; conditions: values are per cent of control; outline: as §2
[12] = biological target: T1, 5-hydroxytryptamine receptor 1A (Rattus norvegicus); test: Effect on 5-hydroxytryptamine 1A receptor mediated inhibition of VIP-stimulated cAMP production at dose of 0.1 uM + 10 uM 5-HT.; assay type: functional; conditions: values are per cent of control; outline: as §1
[13] = biological target: T1, 5-hydroxytryptamine receptor 1A (Rattus norvegicus); test: Effect on 5-hydroxytryptamine 1A receptor mediated inhibition of VIP-stimulated cAMP production at dose of 1 uM+ 10 uM 5-HT.; assay type: functional; conditions: values are per cent of control; outline: as §1
[14] = biological target: T1, 5-hydroxytryptamine receptor 1A (Rattus norvegicus); test: Effect on 5-hydroxytryptamine 1A receptor mediated inhibition of VIP-stimulated cAMP production at dose of 1 uM+ 1 uM 5-HT.; assay type: functional; conditions: values are per cent of control; outline: as §2
[15] = biological target: T1, 5-hydroxytryptamine receptor 1A (Rattus norvegicus); conditions: 0.05 uM

Compound | response, % of control [1] | response, % of control [2] [%] | response, % of control [3] [%] | response, % of control [4] [%] | Ki [5] [µM] | other results
CCCN(CCC)[C@H]1CCc2c(F)ccc(-c3cccs3)c2C1 | 99% | 57 | 88 | 96 | – | –
CCCN(CCC)[C@@H]1CCc2c(F)ccc(-c3cccs3)c2C1 [listing 1 of 2 here] | – | – | – | – | 0.035 | –
CCCN(CCC)[C@H]1CCc2c(F)ccc(-c3ccco3)c2C1 | 100% | 56 | 98 | 98 | – | –
CCCN(CCC)[C@@H]1CCc2c(F)ccc(C(C)=O)c2C1 [listing 1 of 3 here] | – | – | – | – | 0.0069 | –
CCCN(CCC)[C@H]1CCc2c(F)cccc2C1 | – | – | – | – | 0.25 | –
CCCN(CCC)[C@H]1CCc2cccc(-c3ccco3)c2C1 | – | – | – | – | 0.0018 | –
CCCN(CCC)[C@@H]1CCc2cccc(-c3cccs3)c2C1 | – | – | – | – | 0.0084 | –
CCCN(CCC)[C@@H]1CCc2cccc(-c3ccco3)c2C1 | – | – | – | – | 0.0093 | –
CCCN(CCC)[C@@H]1CCc2c(F)ccc(C(C)=O)c2C1 [listing 2 of 3 here] | 99% | 60 | 61 | – | – | response, % of control [6]: 63%; response, % of control [7]: 62%; response, % of control [8]: 95%; response, % of control [9]: 63%
CCCN(CCC)[C@H]1CCc2c(F)ccc(C(C)=O)c2C1 [listing 1 of 3 here] | – | – | – | – | 0.0136 | –
CCCN(CCC)[C@H]1CCc2c(F)ccc(C(C)=O)c2C1 [listing 2 of 3 here] | 90% | 57 | 97 | 98 | – | –
CCCN(CCCCN1C(=O)CC2(CCCC2)CC1=O)[C@@H]1CCc2c(F)ccc(OC)c2C1 | – | 56 | – | 56 | < 0.0003 | response, % of control [10]: 41%; response, % of control [11]: 62%; response, % of control [6]: 40%
CCCN(CCC)[C@@H]1CCc2c(F)ccc(-c3ccco3)c2C1 | 106% and 98% | 60 | 84 | 97 | – | response, % of control [12]: 61%; response, % of control [7]: 79%
CCCN(CCC)[C@@H]1CCc2c(F)ccc(OS(=O)(=O)C(F)(F)F)c2C1 [listing 1 of 2 here] | 98% | 60 | 61 | 91 | – | response, % of control [13]: 52%; response, % of control [7]: 48%
CCCN(CCCCN1C(=O)CC2(CCCC2)CC1=O)[C@@H]1CCc2c(F)ccc(C(C)=O)c2C1 | – | 61 | – | 59 | < 0.0003 | response, % of control [10]: 48%; response, % of control [11]: 50%; response, % of control [6]: 55%
CCCN(CCC)[C@@H]1CCc2c(F)ccc(C(C)=O)c2C1 [listing 3 of 3 here] | – | – | – | – | 0.0069 | –
CCCN(CCC)[C@H]1CCc2cccc(O)c2C1 | 74% | 43 | 62 | 61 | – | response, % of control [14]: 47%
CCCN(CCC)[C@@H]1CCc2c(F)ccc(OS(=O)(=O)C(F)(F)F)c2C1 [listing 2 of 2 here] | – | – | – | – | 0.0185 | –
CCCN(CCC)[C@@H]1CCc2c(F)ccc(-c3cccs3)c2C1 [listing 2 of 2 here] | 98% | 60 | 79 | 93 | – | response, % of control [13]: 58%; response, % of control [7]: 61%
CCCN(CCC)[C@H]1CCc2c(F)ccc(OS(=O)(=O)C(F)(F)F)c2C1 | – | – | – | – | 0.49 | –
CCCN(CCCCN1C(=O)CC2(CCCC2)CC1=O)[C@H]1CCc2c(F)ccc(O)c2C1 | – | – | – | 91 | 0.0182 | response, % of control [10]: 82%; response, % of control [11]: 95%; response, % of control [15]: 68%
CCCN(CCC)[C@H]1CCc2c(F)ccc(C(C)=O)c2C1 [listing 3 of 3 here] | – | – | – | – | 0.0136 | –
